Holding throughout (format): functional
The subject of one test is A549. Kind of test: Growth inhibition of human A549 cells after 48 hrs by SRB assay. Conditions: A549, 48 h. In short, it runs like this: (§1)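 Cells grown in DMEM with 10% FBS, 5% CO2, 37 0C; seeded at densities set by doubling time, incubated 24 hrs, then exposed continuously 48 hrs to 0.01, 0.1, 1, 10, 100 µM; DMSO-treated cells as negative control. Fixed with cold 10% TCA (4 0C, 1 hr), stained 0.057% SRB 30 min, dye dissolved in 10 mM Tris, OD 510 nm; GI50 from [(Ti-Tz)/(C-Tz)]x100 = 50.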
A general note: In SRB staining, fixed cells bind dye roughly in proportion to their protein.

The next test concerns HeLa. Kind of test: Growth inhibition of human HeLa cells after 48 hrs by SRB assay. The method, boiled down:
as §1

The next test relates to MDA-MB-231. Kind of test: Growth inhibition of human MDA-MB-231 cells after 48 hrs by SRB assay. To be noted: MDA-MB-231, 48 h. The method, boiled down:
as §1

The nature of test [1]: Growth inhibition of human PANC1 cells after 48 hrs by SRB assay. Conditions: PANC-1, 48 h. In short, it runs like this: as §1

Molecules are shown by their SMILES.

What is called GI50 is the concentration giving 50% growth inhibition. Higher therefore signals lower sensitivity of the cells. Turning to `Oc1ccc(-c2nc3ncccn3c2CN2CCCCC2)cc1`, the GI50 in the test on A549 turned out to be 6.89 µM; in the test on HeLa, 4.03 µM; in the test on MDA-MB-231, 7.23 µM; in test [1], 0.2 µM.
On the same counts, the results for `Cc1ccn2c(CN3CCOCC3)c(-c3ccccc3)nc2n1` are 1.09 µM, 0.85 µM, 1.43 µM and 1.83 µM.
For the molecule `Cc1ccn2c(CN3CCOCC3)c(-c3ccc(Cl)cc3)nc2n1`, the concentration for 50% growth inhibition (GI50) in the test on A549 is 2.57 µM; with HeLa, 0.16 µM; in the test with MDA-MB-231, 0.32 µM; in test [1], 1.17 µM.
Take `c1csc(-c2nc3ncccn3c2CN2CCCC2)c1`: the concentration for 50% growth inhibition (GI50) stood at 0.18 µM with A549, 0.24 µM with HeLa, 0.2 µM in the test on MDA-MB-231 and 0.68 µM in test [1].
For the molecule `c1ccc(-c2nc3ncccn3c2CN2CCOCC2)cc1`, the 50% growth inhibitory concentration (GI50) turned out to be 0.21 µM in the test with A549, 1.67 µM in the test with HeLa, 1.41 µM in the test with MDA-MB-231 and 0.77 µM in test [1].
Turning to `CN1CCN(Cc2c(-c3ccccc3)nc3ncccn23)CC1`, the concentration for 50% growth inhibition (GI50) is 0.93 µM in the test on HeLa, < 0.01 µM with MDA-MB-231 and 0.35 µM in test [1].
With `Cc1ccn2c(CN3CCCCC3)c(-c3ccccc3)nc2n1`, the concentration for 50% growth inhibition (GI50) with A549 stood at 4.04 µM; in the test on HeLa it was 1.71 µM; with MDA-MB-231, 0.03 µM; in test [1] it was 0.02 µM.
For the molecule `Brc1ccc(-c2nc3ncccn3c2CN2CCN(Cc3c(-c4ccc(Br)cc4)nc4ncccn34)CC2)cc1`, the GI50 in the test on HeLa came out at 0.89 µM; in the test on MDA-MB-231, 1 µM; in test [1], 0.06 µM.
For the molecule `CC(C)(C)c1nc2ncccn2c1CN1CCCCC1`, the GI50 in the test on A549 stood at 0.33 µM; with HeLa, 0.03 µM; with MDA-MB-231 it was 1.49 µM; in test [1], 4.51 µM.
Regarding `c1ccc2cc(-c3nc4ncccn4c3CN3CCN(Cc4c(-c5ccc6ccccc6c5)nc5ncccn45)CC3)ccc2c1`, the concentration for 50% growth inhibition (GI50) was found to be 12.6 µM with HeLa, 31.6 µM with MDA-MB-231 and 79.4 µM in test [1].
Consider `CC(C)(C)c1nc2ncccn2c1CN1CCN(Cc2c(C(C)(C)C)nc3ncccn23)CC1`, for which the values for the GI50 (in the test with HeLa; in the test with MDA-MB-231; in test [1]) were 2.4 µM, 1.1 µM and 3.9 µM, respectively.
Take `COc1cccc2c1C(=O)c1c(O)c3c(c(O)c1C2=O)C[C@@](O)(C(=O)CO)C[C@@H]3O[C@H]1C[C@H](N)[C@H](O)[C@H](C)O1` [DOXORUBICIN]: the GI50 with A549 is < 0.01 µM; in the test on HeLa, 0.031 µM; in the test with MDA-MB-231, 0.01 µM; in test [1] it was 0.01 µM.
On to `c1ccc(-c2nc3ncccn3c2CN2CCN(Cc3c(-c4ccccc4)nc4ncccn34)CC2)cc1`, for which the 50% growth inhibitory concentration (GI50) in the test with HeLa stood at 3.24 µM; in the test with MDA-MB-231 it was 0.27 µM; in test [1], 0.14 µM.
With `Cc1ccn2c(CN3CCCC3)c(-c3ccccc3)nc2n1`, the GI50 is 4.15 µM with A549, 0.18 µM in the test with HeLa, 4.83 µM with MDA-MB-231 and 0.15 µM in test [1].
For the molecule `Cc1ccccc1-c1nc2ncccn2c1CN1CCN(Cc2c(-c3ccccc3C)nc3ncccn23)CC1`, the GI50 is 0.48 µM in the test on HeLa, < 0.01 µM with MDA-MB-231 and 0.12 µM in test [1].
For `Cc1ccc(-c2nc3ncccn3c2CN2CCN(Cc3c(-c4ccc(C)cc4)nc4ncccn34)CC2)cc1` the same measures were 2.8 µM, 2.3 µM and 0.38 µM.
On the same counts, the results for `c1ccc(-c2nc3ncccn3c2CN2CCNCC2)cc1` are 0.72 µM, 26.7 µM and 9.4 µM.
As to `c1ccc(-c2nc3ncccn3c2CN2CCCC2)cc1`, the GI50 was 0.05 µM in the test with A549, 0.07 µM with HeLa, 0.07 µM in the test with MDA-MB-231 and 0.06 µM in test [1].
As for `Cc1ccc(S(=O)(=O)N2CCN(Cc3c(-c4ccccc4)nc4ncccn34)CC2)cc1`, the values for the GI50 (with HeLa; in the test on MDA-MB-231; in test [1]) were 4.5 µM, 12.9 µM and 0.11 µM, respectively.
For `Clc1ccc(-c2nc3ncccn3c2CN2CCN(Cc3c(-c4ccc(Cl)cc4)nc4ncccn34)CC2)cc1`, the GI50 in the test on HeLa stood at 25.6 µM; with MDA-MB-231 it was 4.7 µM; in test [1], 0.24 µM.
In the case of `Cc1ccn2c(CN3CCN(Cc4c(-c5ccccc5)nc5nc(C)ccn45)CC3)c(-c3ccccc3)nc2n1`, the values for the GI50 (in the test with HeLa; with MDA-MB-231; in test [1]) were 12.7 µM, 15.9 µM and 0.6 µM, respectively.
As for `Cc1ccn2c(CN3CCCC3)c(-c3ccc(O)cc3)nc2n1`, the GI50 in the test on A549 is 2.48 µM; in the test with HeLa it was 4.76 µM; with MDA-MB-231, 1.2 µM; in test [1] it was 7.28 µM.
For `CN(Cc1c(-c2ccccc2)nc2ncccn12)c1ccccc1` the same measures were 5.19 µM, 3.12 µM, 0.32 µM and 5.76 µM.
As for `Clc1ccc(-c2nc3ncccn3c2CN2CCN(Cc3c(-c4ccc(Cl)cc4Cl)nc4ncccn34)CC2)c(Cl)c1`, the GI50 with HeLa is 2.72 µM; in the test with MDA-MB-231, 0.21 µM; in test [1], 27.7 µM.
In the case of `c1ccc(-c2nc3ncccn3c2CN2CCCCC2)cc1`, the concentration for 50% growth inhibition (GI50) in the test on A549 turned out to be 0.26 µM; in the test with HeLa, 2.28 µM; in the test with MDA-MB-231, 0.03 µM; in test [1], 1.31 µM.
Take `Cc1ccn2c(CN3CCCCC3)c(C(C)(C)C)nc2n1`: the GI50 was determined as 7.39 µM in the test on A549, 0.45 µM in the test on HeLa, 0.35 µM in the test with MDA-MB-231 and 0.96 µM in test [1].
With `Cc1ccn2c(CN3CCN(Cc4c(C(C)(C)C)nc5nc(C)ccn45)CC3)c(C(C)(C)C)nc2n1`, the concentration for 50% growth inhibition (GI50) came to 14.5 µM in the test with HeLa, 25.7 µM in the test on MDA-MB-231 and 1.4 µM in test [1].
As for `c1csc(-c2nc3ncccn3c2CN2CCN(Cc3c(-c4cccs4)nc4ncccn34)CC2)c1`, the GI50 with HeLa is 0.93 µM; in the test on MDA-MB-231 it was 7.1 µM; in test [1], 3.7 µM.
On the same counts, the results for `COc1cc(OC)n2c(CN3CCN(Cc4c(-c5ccccc5)nc5nc(OC)cc(OC)n45)CC3)c(-c3ccccc3)nc2n1` are 9.32 µM, 0.12 µM and 0.51 µM.

Source of the values: ChEMBL document CHEMBL3596118, “Synthesis and antiproliferative activity of imidazo[1,2-a]pyrimidine Mannich bases” (2015).
